Data on 14 compounds can be found in ChEMBL document CHEMBL2407057, “Structural variations on antitumour agents derived from bisacylimidoselenocarbamate. A proposal for structure-activity relationships based on the analysis of conformational behaviour” (Eur J Med Chem, 2013).

The structures appear in SMILES notation.

The test system of series [1] is HT-29. The experiment in a line: Cytotoxicity against human HT-29 cells after 72 hrs by MTT assay. The following applies: HT-29, 72 h; for GI50: read-out: pGI50 (converted). Format: functional.
Series [2] is described as follows: Prodrug activation assessed as induction of NaBH4-induced MeSeH release at 60 mM after 8 hrs by head space gas chromatography mass spectrometry analysis. The following applies: 60000 µM. In outline:
(§1)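 Compounds dissolved at 60 mM in 5% DMSO/H2O and held at room temperature in sealed vials. Headspace sampled at 8, 16 and 24 h for HS-GC–MS on an HP-5MS column with helium carrier at 1 mL/min, 50:1 split, and EI at 70 eV. SCAN mode was used to set SIM for MeSeH (tR 1.5 min) and DiMeDiSe (tR 2.9 min). Read-out was peak area.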

Series [3] can be described thus: Prodrug activation assessed as induction of NaBH4-induced DiMeDiSe release at 60 mM after 8 hrs by head space gas chromatography mass spectrometry analysis. The following applies: 60000 µM. In outline:
as §1

A short description of series [4]: Prodrug activation assessed as induction of NaBH4-induced […] release at 60 mM after 16 hrs by head space gas chromatography mass spectrometry analysis. The conditions noted are these: 60000 µM. In outline:
as §1

The nature of series [5]: Prodrug activation assessed as induction of NaBH4-induced […] release at 60 mM after 24 hrs by head space gas chromatography mass spectrometry analysis. The following applies: 60000 µM. In outline: as §1
The subject of series [6] is MCF7. Put plainly: Cytotoxicity against human MCF7 cells after 72 hrs by MTT assay. Format: functional. The conditions noted are these: MCF7, 72 h; for GI50: read-out: pGI50 (converted).

With `C[Se]/C(=N\C(=O)c1sccc1Cl)NC(=O)c1sccc1Cl`, in series [1], net growth stopped (TGI) at 38.8 µM. Also, the Drug metabolism result in series [2] and in series [3] was “Active” in each case.

On to `C[Se]/C(=N\C(=O)c1c2ccccc2nc2ccccc12)NC(=O)c1c2ccccc2nc2ccccc12`, for which the Drug metabolism entry in series [4] was “Active”; in series [5], “Active”; in series [2], “Not Active”; in series [3] it was “Not Active”. The GI50 is 73.9 µM in series [6] and 7.63 µM in series [1]. This compound returned a TGI in series [1] of 64 µM.

In the case of `C[Se]/C(=N\C(=O)c1csc([N+](=O)[O-])c1)NC(=O)c1csc([N+](=O)[O-])c1`, the Drug metabolism result is recorded as “Active” in series [2] and “Not Active” in series [3].

`COc1cccc2c1C(=O)c1c(O)c3c(c(O)c1C2=O)C[C@@](O)(C(=O)CO)C[C@@H]3O[C@H]1C[C@H](N)[C@H](O)[C@H](C)O1` [DOXORUBICIN] came in with a TGI in series [1] of 6.31 µM.

`C[Se]/C(=N\C(=O)c1cnc2ccccc2c1)NC(=O)c1cnc2ccccc2c1`: the Drug metabolism result in series [4] is listed as “Active”; in series [5], “Active”; in series [2] it was “Not Active”; in series [3], “Not Active”. Also, the figures for the GI50 in series [6] and in series [1] were 0.66 µM and 0.2 µM, respectively.

Take `C[Se]/C(=N\C(=O)c1ccco1)NC(=O)c1ccco1`: the Drug metabolism entry in series [4], in series [5], in series [2] and in series [3] was “Active” throughout.

On to `C[Se]/C(=N\C(=O)c1ccno1)NC(=O)c1ccno1`, for which the figures for the Drug metabolism result in series [2] and in series [3] were “Not Active” and “Active”, respectively.

Turning to `C[Se]/C(=N\C(=O)c1cc2ccccc2s1)NC(=O)c1cc2ccccc2s1`, the GI50 in series [6] is 5.07 µM; in series [1], 5.62 µM. The compound further came in with a TGI in series [1] of 40.1 µM. Further, the Drug metabolism entry in series [2] and in series [3] was “Not Active” each time.

As to `C[Se]/C(=N\C(=O)c1ccc2c(c1)OCO2)NC(=O)c1ccc2c(c1)OCO2`, the GI50 in series [6] is 0.99 µM; in series [1], 0.53 µM. For the same compound, the Drug metabolism entry in series [2] and in series [3] was “Not Active” in each case.

The compound `CC(=O)O[C@H]1C(=O)[C@@]2(C)[C@H]([C@H](OC(=O)c3ccccc3)[C@]3(O)C[C@H](OC(=O)[C@H](O)[C@@H](NC(=O)c4ccccc4)c4ccccc4)C(C)=C1C3(C)C)[C@]1(OC(C)=O)CO[C@@H]1C[C@@H]2O` [PACLITAXEL] came in with a TGI in series [1] of 0.2 µM.

Consider `C[Se]/C(=N\C(=O)c1cccs1)NC(=O)c1cccs1`, for which the Drug metabolism entry in series [4] was “Active”; in series [5], “Active”; in series [2], “Not Active”; in series [3], “Active”.

Consider `C[Se]/C(=N\C(=O)c1cc(-c2ccccc2)nc2ccccc12)NC(=O)c1cc(-c2ccccc2)nc2ccccc12`, for which the results for the GI50 in series [6] and in series [1] were 0.49 µM and 0.46 µM, respectively. This compound also displayed a TGI in series [1] of 32.6 µM. Moreover, the Drug metabolism entry in series [2] and in series [3] was “Not Active” in each case.

On to `CC[C@@]1(O)C(=O)OCc2c1cc1n(c2=O)Cc2cc3ccccc3nc2-1` [CAMPTOTHECIN], for which the TGI in series [1] was found to be 0.79 µM.

For the compound `CN(Cc1cnc2nc(N)nc(N)c2n1)c1ccc(C(=O)N[C@@H](CCC(=O)O)C(=O)O)cc1` [METHOTREXATE], the CC50 in series [6] (read-out: LC50 (the source's name)) was over 100 µM.
